The source made the active and inactive calls. The calls are words filed in the database; no cut-off is given here.
Assays:
[1] = target: Phosphatidylinositol 5-phosphate 4-kinase type-2 gamma (Homo sapiens) (UniProt Q8TBX8); test: Inhibition of PIP4K2C in human SKCO1 cells at 1 uM after 4 hrs using biotin labeled TLVIKEVSSEDIADMHSNLSNYHQYIVK probe by mass-spectrometric analysis relative to control; assay type: cell-based
[2] = target: Ribosomal protein S6 kinase alpha-6 (Homo sapiens) (UniProt Q9UK32); test: Inhibition of human RSK4 (1 to 397 residues) expressed in mammalian expression system assessed as enzyme activity at 1 uM by KINOMEScan assay relative to control; set-up: scale not given: the % may be the effect or the level left
Sequence of Ribosomal protein S6 kinase alpha-6 (Homo sapiens) (Q9UK32 whole entry, the tested form may be a part): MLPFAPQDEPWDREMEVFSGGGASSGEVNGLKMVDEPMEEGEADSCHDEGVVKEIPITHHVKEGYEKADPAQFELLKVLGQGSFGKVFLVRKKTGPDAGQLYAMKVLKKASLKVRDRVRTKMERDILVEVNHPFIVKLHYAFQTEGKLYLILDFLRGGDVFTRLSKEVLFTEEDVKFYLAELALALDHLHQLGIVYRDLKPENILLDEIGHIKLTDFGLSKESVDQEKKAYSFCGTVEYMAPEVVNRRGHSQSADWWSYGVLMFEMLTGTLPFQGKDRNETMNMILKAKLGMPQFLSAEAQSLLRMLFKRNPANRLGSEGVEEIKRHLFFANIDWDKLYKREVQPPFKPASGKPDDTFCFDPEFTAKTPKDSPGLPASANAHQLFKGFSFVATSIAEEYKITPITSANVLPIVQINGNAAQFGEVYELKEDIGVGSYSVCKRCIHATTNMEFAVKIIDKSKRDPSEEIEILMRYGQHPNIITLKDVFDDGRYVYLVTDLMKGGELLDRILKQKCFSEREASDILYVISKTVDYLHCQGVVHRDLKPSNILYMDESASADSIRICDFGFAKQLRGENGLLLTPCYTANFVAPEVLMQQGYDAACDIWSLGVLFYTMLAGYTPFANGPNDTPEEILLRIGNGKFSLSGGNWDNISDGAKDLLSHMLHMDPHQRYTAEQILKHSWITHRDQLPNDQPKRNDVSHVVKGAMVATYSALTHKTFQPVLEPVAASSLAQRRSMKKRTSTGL
Procedure, shortened: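 In vitro ATP-site competition binding assay across a panel of 456 kinases, with compound tested at 1 and 10 μM.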

[3] = target: Ribosomal protein S6 kinase alpha-3 (Homo sapiens) (UniProt P51812); test: Inhibition of RSK2 domain2 in human SKCO1 cells at 1 uM after 4 hrs using biotin labeled DLKPSNILYVDESGNPESIR probe by mass-spectrometric analysis relative to control; assay type: cell-based
[4] = target: Receptor-type tyrosine-protein kinase FLT3 (Homo sapiens, UniProt P36888); test: Inhibition of FLT3 (unknown origin)
Sequence of Receptor-type tyrosine-protein kinase FLT3 (P36888 whole entry): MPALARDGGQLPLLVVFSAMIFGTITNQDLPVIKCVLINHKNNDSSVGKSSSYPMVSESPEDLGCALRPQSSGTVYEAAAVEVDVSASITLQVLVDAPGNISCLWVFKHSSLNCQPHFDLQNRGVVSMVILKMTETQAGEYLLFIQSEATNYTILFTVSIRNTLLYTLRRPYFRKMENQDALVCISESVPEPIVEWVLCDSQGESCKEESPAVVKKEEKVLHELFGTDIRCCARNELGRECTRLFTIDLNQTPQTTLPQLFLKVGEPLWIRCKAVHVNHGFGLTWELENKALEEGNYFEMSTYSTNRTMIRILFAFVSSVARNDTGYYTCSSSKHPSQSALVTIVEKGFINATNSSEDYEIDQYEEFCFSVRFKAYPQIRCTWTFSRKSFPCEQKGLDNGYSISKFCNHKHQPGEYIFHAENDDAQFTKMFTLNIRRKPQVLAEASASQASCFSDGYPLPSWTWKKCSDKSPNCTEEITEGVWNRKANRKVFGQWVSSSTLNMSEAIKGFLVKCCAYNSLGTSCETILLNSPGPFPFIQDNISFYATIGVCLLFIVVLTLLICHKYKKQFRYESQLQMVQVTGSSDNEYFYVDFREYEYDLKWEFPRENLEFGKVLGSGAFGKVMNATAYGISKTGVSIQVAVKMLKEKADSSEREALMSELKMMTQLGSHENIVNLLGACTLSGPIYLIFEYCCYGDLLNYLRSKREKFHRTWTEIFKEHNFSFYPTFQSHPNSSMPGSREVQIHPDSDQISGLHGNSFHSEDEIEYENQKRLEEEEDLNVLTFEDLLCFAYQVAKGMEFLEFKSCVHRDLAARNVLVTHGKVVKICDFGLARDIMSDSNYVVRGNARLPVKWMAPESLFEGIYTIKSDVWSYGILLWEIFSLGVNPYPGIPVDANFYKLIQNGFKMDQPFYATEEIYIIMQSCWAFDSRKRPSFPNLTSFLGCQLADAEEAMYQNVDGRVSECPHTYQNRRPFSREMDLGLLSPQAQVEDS

[5] = target: T1, 80S Ribosome (Homo sapiens) (UniProt P08865+P42677+P62753+P15880+P23396+P61247+P62701+P22090+P46782+P62081+P62241+P46781+P46783+P62280+P25398+P62277+P62263+P62841+P62244+P62249+P08708+P62269+P39019+P60866+P63220+P62266+P62847+P62851+P62854+P62979+P62857+P62273+P62861+P39023+P36578+P46777+Q02878+P18124+P62424+P62917+P32969+P27635+P62906+P62913+P30050+P26373+P40429+P50914+P61313+P18621+Q07020+Q02543+P84098+P46778+P35268+P62829+P62750+P83731+P61254+P61353+P46776+P46779+P47914+P62888+P62899+P62910+P49207+P42766+P18077+Q9Y3U8+P83881+P61927+P61513+P63173+P62891+P62945+P05388+P05386); test: Binding affinity to RPS25 in human NCI-H23 cells at 1 uM by mass spectrometry based pull down assay; assay type: cell-based
[6] = target: Acyl-coenzyme A thioesterase 13 (Homo sapiens) (UniProt Q9NPJ3); test: Binding affinity to ACOT13 in human NCI-H23 cells at 1 uM by mass spectrometry based pull down assay; assay type: cell-based
Sequence of Acyl-coenzyme A thioesterase 13 (Homo sapiens) (Q9NPJ3 whole entry): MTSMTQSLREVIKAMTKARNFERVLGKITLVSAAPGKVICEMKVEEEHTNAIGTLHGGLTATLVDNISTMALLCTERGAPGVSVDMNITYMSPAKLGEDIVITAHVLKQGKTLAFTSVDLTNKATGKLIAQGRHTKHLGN
Procedure, shortened: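 NCI-H23 or NCI-H358 cells were grown and lysed. Lysates were incubated overnight at 4 °C with 1 μM biotinylated covalent probe or DMSO, then pulled down on streptavidin beads. Proteins were run on polyacrylamide gels and stained with Coomassie. Bands were excised, digested and identified by mass spectrometry.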

[7] = target: Actin-related protein 2/3 complex subunit 2 (Homo sapiens) (UniProt O15144); test: Binding affinity to ARPC2 in human NCI-H23 cells at 1 uM by mass spectrometry based pull down assay; assay type: cell-based
[8] = target: Bridging integrator 3 (Homo sapiens) (UniProt Q9NQY0); test: Binding affinity to BIN3 in human NCI-H23 cells at 1 uM by mass spectrometry based pull down assay; assay type: cell-based
Sequence of Bridging integrator 3 (Homo sapiens) (Q9NQY0 whole entry): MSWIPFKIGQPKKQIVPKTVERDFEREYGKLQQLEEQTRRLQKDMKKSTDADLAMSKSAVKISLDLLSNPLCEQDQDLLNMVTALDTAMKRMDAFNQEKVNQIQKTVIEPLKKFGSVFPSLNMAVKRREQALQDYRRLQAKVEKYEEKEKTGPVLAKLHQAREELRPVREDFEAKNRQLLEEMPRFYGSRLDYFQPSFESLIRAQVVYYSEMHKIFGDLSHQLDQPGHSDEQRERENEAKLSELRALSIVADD

[9] = target: Myeloid leukemia factor 2 (Homo sapiens) (UniProt Q15773); test: Binding affinity to MLF2 in human NCI-H23 cells at 1 uM by mass spectrometry based pull down assay; assay type: cell-based
[10] = target: Adenylyltransferase and sulfurtransferase MOCS3 (Homo sapiens) (UniProt O95396); test: Binding affinity to MOCS3 in human NCI-H23 cells at 1 uM by mass spectrometry based pull down assay; assay type: cell-based
[11] = target: Glycogen synthase kinase-3 alpha (Homo sapiens) (UniProt P49840); test: Binding affinity to GSK3A in human NCI-H23 cells at 1 uM by mass spectrometry based pull down assay; assay type: cell-based
Sequence of Glycogen synthase kinase-3 alpha (Homo sapiens) (P49840 2-483 limits assumed): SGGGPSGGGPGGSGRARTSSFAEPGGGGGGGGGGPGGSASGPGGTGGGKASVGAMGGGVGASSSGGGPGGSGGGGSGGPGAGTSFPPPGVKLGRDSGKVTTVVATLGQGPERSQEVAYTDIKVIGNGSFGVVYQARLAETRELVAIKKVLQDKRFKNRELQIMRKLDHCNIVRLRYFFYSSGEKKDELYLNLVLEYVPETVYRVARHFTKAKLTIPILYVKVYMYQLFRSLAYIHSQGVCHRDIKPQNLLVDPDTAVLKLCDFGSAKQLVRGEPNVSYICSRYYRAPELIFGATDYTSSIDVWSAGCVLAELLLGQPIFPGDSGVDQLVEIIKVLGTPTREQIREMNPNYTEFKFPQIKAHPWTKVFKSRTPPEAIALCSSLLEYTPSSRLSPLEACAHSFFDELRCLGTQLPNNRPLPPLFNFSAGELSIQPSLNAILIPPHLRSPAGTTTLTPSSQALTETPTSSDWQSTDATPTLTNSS

[12] = target: T2, Aurora kinase A (Homo sapiens) (UniProt O14965); test: Binding affinity to AURKA in human NCI-H23 cells at 1 uM by mass spectrometry based pull down assay; assay type: cell-based
T2 sequence (whole entry): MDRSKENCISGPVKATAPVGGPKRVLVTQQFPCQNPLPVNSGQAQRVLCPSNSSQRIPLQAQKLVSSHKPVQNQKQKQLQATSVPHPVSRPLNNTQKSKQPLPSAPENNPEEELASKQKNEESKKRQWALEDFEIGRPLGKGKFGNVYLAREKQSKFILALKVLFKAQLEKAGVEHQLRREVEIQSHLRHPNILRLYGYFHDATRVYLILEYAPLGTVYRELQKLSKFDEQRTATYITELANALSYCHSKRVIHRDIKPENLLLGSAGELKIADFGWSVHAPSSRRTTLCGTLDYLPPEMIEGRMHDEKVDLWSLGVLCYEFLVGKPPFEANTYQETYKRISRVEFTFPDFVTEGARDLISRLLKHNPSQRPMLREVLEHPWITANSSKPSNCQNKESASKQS

[13] = target: Citrate synthase, mitochondrial (Homo sapiens) (UniProt O75390); test: Binding affinity to CS in human NCI-H358 cells at 1 uM by mass spectrometry based pull down assay; assay type: cell-based
[14] = target: Deoxyribose-phosphate aldolase (Homo sapiens) (UniProt Q9Y315); test: Binding affinity to DERA in human NCI-H358 cells at 1 uM by mass spectrometry based pull down assay; assay type: cell-based
[15] = target: Ubiquitin-like modifier-activating enzyme 1 (Homo sapiens) (UniProt P22314); test: Binding affinity to UBA1 in human NCI-H358 cells at 1 uM by mass spectrometry based pull down assay; assay type: cell-based
[16] = target: Carbonyl reductase [NADPH] 1 (Homo sapiens) (UniProt P16152); test: Binding affinity to CBR1 in human NCI-H358 cells at 1 uM by mass spectrometry based pull down assay; assay type: cell-based
Sequence of Carbonyl reductase [NADPH] 1 (Homo sapiens) (P16152 whole entry): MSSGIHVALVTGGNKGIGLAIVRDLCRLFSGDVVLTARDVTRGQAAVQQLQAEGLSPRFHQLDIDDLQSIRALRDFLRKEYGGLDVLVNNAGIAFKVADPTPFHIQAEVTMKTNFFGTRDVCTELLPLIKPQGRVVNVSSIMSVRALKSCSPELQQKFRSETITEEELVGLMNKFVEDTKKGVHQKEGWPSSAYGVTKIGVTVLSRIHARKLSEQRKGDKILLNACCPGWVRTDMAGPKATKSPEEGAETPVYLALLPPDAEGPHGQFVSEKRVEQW

[17] = target: RuvB-like 2 (Homo sapiens) (UniProt Q9Y230); test: Binding affinity to RUVBL2 in human NCI-H358 cells at 1 uM by mass spectrometry based pull down assay; assay type: cell-based
Sequence of RuvB-like 2 (Homo sapiens) (Q9Y230 whole entry): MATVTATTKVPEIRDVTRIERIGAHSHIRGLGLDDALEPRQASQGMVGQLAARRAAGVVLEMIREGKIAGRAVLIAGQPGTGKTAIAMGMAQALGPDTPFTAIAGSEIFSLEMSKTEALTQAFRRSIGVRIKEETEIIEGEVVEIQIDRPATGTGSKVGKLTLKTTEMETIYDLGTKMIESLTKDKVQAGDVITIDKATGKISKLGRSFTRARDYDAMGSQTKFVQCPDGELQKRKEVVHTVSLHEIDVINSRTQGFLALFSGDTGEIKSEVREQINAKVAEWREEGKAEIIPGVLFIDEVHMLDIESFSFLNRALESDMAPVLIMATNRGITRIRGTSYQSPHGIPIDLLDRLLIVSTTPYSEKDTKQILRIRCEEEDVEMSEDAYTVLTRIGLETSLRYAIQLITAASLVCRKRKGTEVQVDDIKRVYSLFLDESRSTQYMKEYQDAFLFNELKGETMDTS

[18] = target: T1, 80S Ribosome (Homo sapiens); test: Binding affinity to RPL31 in human NCI-H358 cells at 1 uM by mass spectrometry based pull down assay; assay type: cell-based
[19] = target: F-actin-capping protein subunit alpha-1 (Homo sapiens) (UniProt P52907); test: Binding affinity to CAPZA1 in human NCI-H358 cells at 1 uM by mass spectrometry based pull down assay; assay type: cell-based
[20] = target: Jupiter microtubule associated homolog 2 (Homo sapiens) (UniProt Q9H910); test: Binding affinity to HN1L in human NCI-H358 cells at 1 uM by mass spectrometry based pull down assay; assay type: cell-based
Sequence of Jupiter microtubule associated homolog 2 (Homo sapiens) (Q9H910 whole entry): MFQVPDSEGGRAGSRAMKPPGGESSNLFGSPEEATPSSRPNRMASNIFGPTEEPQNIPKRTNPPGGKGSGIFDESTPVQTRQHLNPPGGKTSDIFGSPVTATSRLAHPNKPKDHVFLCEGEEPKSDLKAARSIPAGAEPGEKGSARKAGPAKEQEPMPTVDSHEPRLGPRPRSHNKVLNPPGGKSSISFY

Gelsolin (Homo sapiens) = Gelsolin (Homo sapiens) (UniProt P06396); test: Binding affinity to GSN in human NCI-H358 cells at 1 uM by mass spectrometry based pull down assay; assay type: cell-based
Sequence of Gelsolin (Homo sapiens) (P06396 whole entry): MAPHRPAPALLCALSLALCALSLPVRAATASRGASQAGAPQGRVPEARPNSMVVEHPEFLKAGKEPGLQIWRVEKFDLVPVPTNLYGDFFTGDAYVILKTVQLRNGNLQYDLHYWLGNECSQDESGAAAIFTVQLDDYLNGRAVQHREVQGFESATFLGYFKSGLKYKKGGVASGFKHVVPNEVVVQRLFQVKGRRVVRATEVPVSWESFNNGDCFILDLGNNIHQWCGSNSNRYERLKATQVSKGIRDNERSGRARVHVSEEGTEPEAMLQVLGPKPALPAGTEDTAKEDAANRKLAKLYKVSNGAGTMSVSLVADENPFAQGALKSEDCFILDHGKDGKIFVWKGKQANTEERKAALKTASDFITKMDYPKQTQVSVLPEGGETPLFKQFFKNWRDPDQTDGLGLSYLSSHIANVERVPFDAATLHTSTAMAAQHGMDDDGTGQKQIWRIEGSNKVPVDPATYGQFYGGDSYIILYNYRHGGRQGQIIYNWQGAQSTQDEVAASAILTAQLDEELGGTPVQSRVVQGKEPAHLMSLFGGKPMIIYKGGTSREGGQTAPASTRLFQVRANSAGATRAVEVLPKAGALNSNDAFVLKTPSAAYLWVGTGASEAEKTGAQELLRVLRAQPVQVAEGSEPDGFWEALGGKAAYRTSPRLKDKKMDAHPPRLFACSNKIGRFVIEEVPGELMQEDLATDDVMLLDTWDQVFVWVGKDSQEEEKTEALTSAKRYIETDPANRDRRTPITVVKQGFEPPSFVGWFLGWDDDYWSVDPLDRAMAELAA

Vigilin (Homo sapiens) = Vigilin (Homo sapiens) (UniProt Q00341); test: Binding affinity to HDLBP in human NCI-H358 cells at 1 uM by mass spectrometry based pull down assay; assay type: cell-based
NCI-H358 = test: Binding affinity to XRCC5 in human NCI-H358 cells at 1 uM by mass spectrometry based pull down assay; assay type: cell-based

Sequence of Phosphatidylinositol 5-phosphate 4-kinase type-2 gamma (Homo sapiens) (Q8TBX8 whole entry, the tested form may be a part): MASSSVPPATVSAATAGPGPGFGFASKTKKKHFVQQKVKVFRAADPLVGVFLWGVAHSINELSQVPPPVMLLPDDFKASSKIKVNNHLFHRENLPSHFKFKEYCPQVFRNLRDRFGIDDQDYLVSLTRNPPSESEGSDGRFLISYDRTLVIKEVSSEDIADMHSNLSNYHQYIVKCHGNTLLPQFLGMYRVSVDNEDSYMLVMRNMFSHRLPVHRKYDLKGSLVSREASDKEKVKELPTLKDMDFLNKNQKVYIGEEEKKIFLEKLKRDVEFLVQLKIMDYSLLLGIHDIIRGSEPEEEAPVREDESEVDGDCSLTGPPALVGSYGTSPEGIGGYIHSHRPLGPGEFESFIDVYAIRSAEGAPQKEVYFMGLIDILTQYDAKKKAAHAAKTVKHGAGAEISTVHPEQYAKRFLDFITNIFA

COc1cc(O)c2c(c1)/C=C/C[C@H](O)[C@H](O)C(=O)/C=C\C[C@H](C)OC2=O
inhibition [1]: 16.8%
Activity [2]: 34%

C=CC(=O)Nc1ccccc1Oc1nc(Nc2cnn(CCOC)c2)ncc1Cl
inhibition [3]: -9.3%
IC50 [4]: 0.54 nM

C=CC(=O)Nc1ccccc1Nc1nc(Nc2ccc(N3CCN(CCOCCOCCOCCNC(=O)CCCC[C@@H]4SC[C@@H]5NC(=O)N[C@@H]54)CC3)cc2)ncc1Cl
Activity [5]: Active
Activity [6]: Active
Activity [7]: Active
Activity [8]: Active
Activity [9]: Active
Activity [10]: Active
Activity [11]: Active
Activity [12]: Active
Activity [13]: Active
Activity [14]: Active
Activity [15]: Active
Activity [16]: Active
Activity [17]: Active
Activity [18]: Active
Activity [19]: Active
Activity [20]: Active
Activity (Gelsolin (Homo sapiens)): Active
Activity (Vigilin (Homo sapiens)): Active
Activity (NCI-H358): Active
